In ChEMBL document CHEMBL1641594, “Cytotoxicity of new polyfluorinated 1,4-naphtoquinones with diverse substituents in the quinone moiety” (Bioorg Med Chem, 2011):

Columns and labels:
Salmonella typhimurium [1] = assay: Reduction of spontaneous mutagenesis in histidine-dependent Salmonella Typhimurium TA102 harboring histidine operon mutant assessed as inhibition of H2O2-induced formation of mutants from 100% to 50% of revertants after 48 hrs by Ames test; assay type: functional, organism-based, Salmonella enterica subsp. enterica serovar Typhimurium; conditions: Salmonella enterica, TA102, 48 h
Outline: (§1)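 S. typhimurium TA102 Ames test without metabolic activation. Single colony grown 15 h at 37 °C with shaking in LB with ampicillin (50 µg/ml) and tetracycline (2 µg/ml). Overnight culture mixed with compound at varied concentrations, with or without 3 mM H2O2, in 0.6% top agar at 42 °C. Poured onto minimal 0.2% glucose plates, incubated 48 h at 37 °C, revertants counted. Untreated revertant count set as 100%. At least three independent experiments.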

[2] = Cytotoxicity against mouse LMTK cells after 72 hrs by MTT assay; assay type: cell-based; conditions: L-M(TK-)
Outline: (§2)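 RPMI 8226, MCF-7, LMTK and primary mouse fibroblasts (PMF) were seeded at ~2000 cells per well and preincubated 24 h at 37 °C, 5% CO2, in IMDM or RPMI 1640. Compounds were then added and cells incubated a further 72 h. Viable cells were quantified by MTT colorimetric assay, and the concentration giving 50% growth inhibition (IC50) was derived. Values are mean ± SD of at least three independent experiments.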

MCF7 [3] = assay: Ratio of compound IC50 to F-Cpd5 IC50 for human MCF7 cells; assay type: functional, cell-based
MCF7 [4] = assay: Cytotoxicity against human MCF7 cells after 72 hrs by MTT assay; assay type: functional, cell-based; conditions: MCF7, 72 h; outline: as §2
Salmonella typhimurium [5] = assay: Reduction of spontaneous mutagenesis in histidine-dependent Salmonella Typhimurium TA102 harboring histidine operon mutant assessed as concentration required to suppress 100% to 50% mutagenesis after 48 hrs by Ames test; assay type: functional, organism-based, Salmonella enterica subsp. enterica serovar Typhimurium; conditions: Salmonella enterica, TA102, 48 h; outline: as §1
[6] = Cytotoxicity against PMF at 25 ug/ml after 72 hrs by MTT assay; conditions: mouse, PMF cells; read-out: INH
Outline: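 Cells (~2000 per well) were preincubated 24 h at 37 °C, 5% CO2, in IMDM or RPMI 1640, then exposed to compound for 72 h with MTT read-out. Where cytotoxicity was low, percent growth inhibition at the highest concentration tested was recorded instead of an IC50. Values are mean ± SD of at least three independent experiments.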

[7] = Cytotoxicity against PMF at 25 ug/ml after 72 hrs by MTT assay; conditions: mouse
Salmonella typhimurium [8] = assay: Reduction of spontaneous mutagenesis in histidine-dependent Salmonella Typhimurium TA102 harboring histidine operon mutant assessed as inhibition of H2O2-induced formation of mutants from 150% to 100% of revertants after 48 hrs by Ames test; assay type: functional, organism-based, Salmonella enterica subsp. enterica serovar Typhimurium; conditions: Salmonella enterica, TA102, 48 h; outline: as §1
[9] = Cytotoxicity against mouse LMTK cells at 30 uM after 72 hrs by MTT assay; assay type: cell-based
RPMI-8226 [10] = assay: Cytotoxicity against human RPMI8226 cells after 72 hrs by MTT assay; assay type: functional, cell-based; conditions: RPMI-8226, 72 h; outline: as §2
MCF7 [11] = assay: Ratio of IC50 for human MCF7 cellss to IC50 for human RPMI8226 cells; assay type: functional
[12] = Cytotoxicity against PMF after 72 hrs by MTT assay; design: species or system Mus musculus; outline: as §2
RPMI-8226 [13] = assay: Ratio of compound IC50 to F-Cpd5 IC50 for human RPMI8226 cells; assay type: functional, cell-based

Row | Structure (SMILES) | IC50 (Salmonella typhimurium [1]) [µM] | IC50 [2] [µM] | Ratio IC50 (MCF7 [3]) | IC50 (MCF7 [4]) [µM] | IC50 (Salmonella typhimurium [5]) [µM] | cytotoxicity at 72 h, 25 ug/ml [6] [%] | activity at 25 ug/ml [7] [%] | IC50 (Salmonella typhimurium [8]) [µM] | Activity [9] [%] | IC50 (RPMI-8226 [10]) [µM] | Ratio IC50 (MCF7 [11]) | IC50 [12] [µM] | Ratio IC50 (RPMI-8226 [13])
1 | O=C1C(F)=C(N2CCOCC2)C(=O)c2c(F)c(F)c(F)c(F)c21 | 169 | 30 | 13 | 5.7 | 131 | 45 | 45 | 54 | 50 | 6 |  |  | 
2 | COC1=C(OC)C(=O)c2c(F)c(F)c(F)c(F)c2C1=O | 53.8 | 8.6 | 13 | 6 | 198 |  |  | 38.3 |  | 0.96 | 6 | 18.9 | 
3 | O=C1C(F)=C(Nc2ccccc2)C(=O)c2c(F)c(F)c(F)c(F)c21 |  |  | 2 |  |  |  |  |  |  |  |  |  | 2
4 | CCN(CC)C1=C(F)C(=O)c2c(F)c(F)c(F)c(F)c2C1=O |  |  | 2 |  |  |  |  |  |  |  |  |  | 2
5 | CN(CCO)C1=C(F)C(=O)c2c(F)c(F)c(F)c(F)c2C1=O | 30.2 | 44.5 | 13 | 2.4 | 37.6 |  |  | 3.4 |  | 5.6 |  | 24.9 | 
6 | COC1=C(F)C(=O)c2c(F)c(F)c(F)c(F)c2C1=O | 20 | 13.7 |  | 26.5 | 39 |  |  | 2.8 |  | 4 |  | 8.9 | 
7 | CCNC1=C(F)C(=O)c2c(F)c(F)c(F)c(F)c2C1=O |  |  | 2 |  |  |  |  |  |  |  |  |  | 2
8 | O=C1C(F)=C(NCCO)C(=O)c2c(F)c(F)c(F)c(F)c21 | 44.9 | 11.7 | 13 | 5.8 | 54 |  |  | 26 |  | 1.2 | 4.8 | 3.3 | 
9 | O=C1C=C(SCCO)C(=O)c2c(F)c(F)c(F)c(F)c21 | 23.5 | 25 |  | 12.8 | 26.1 |  |  | 12.7 |  | 2.9 |  | 30 | 5.3
10 | CC(C)(C)NC1=C(F)C(=O)c2c(F)c(F)c(F)c(F)c2C1=O |  |  | 2 |  |  |  |  |  |  |  |  |  | 2
11 | O=C1C(F)=C(N(CCO)CCO)C(=O)c2c(F)c(F)c(F)c(F)c21 | 45.3 | 52.7 | 13 | 7.5 | 275 |  |  | 2.9 |  | 5.1 |  | 34 | 
